{
  "source": "ChEMBL document CHEMBL1123920",
  "about": "“Leukotriene D4 antagonists and 5-lipoxygenase inhibitors. Synthesis of benzoheterocyclic [(methoxyphenyl)amino]oxoalkanoic acid esters” (J Med Chem, 1987)",
  "key": {"Cavia porcellus": {"tested_on": "Cavia porcellus", "test": "Ability to inhibit the Ovalbumin induced bronchospasm in guinea pig was determined in vivo at a dose of 50 mg/kg id", "type": "functional", "conditions": "route intraduodenal", "procedure,_shortened": "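Guinea pigs were challenged with LTD4 or ovalbumin to induce bronchospasm, and test agent was given intraduodenally. Read-out is percent inhibition of bronchospasm. Significance uses a two-tailed Student's t test (p < 0.05). N is the number of treated animals.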"}, "[1]": {"biological_target": "T1, Polyunsaturated fatty acid 5-lipoxygenase (Rattus norvegicus, UniProt P12527)", "T1 sequence (P12527 whole entry)": "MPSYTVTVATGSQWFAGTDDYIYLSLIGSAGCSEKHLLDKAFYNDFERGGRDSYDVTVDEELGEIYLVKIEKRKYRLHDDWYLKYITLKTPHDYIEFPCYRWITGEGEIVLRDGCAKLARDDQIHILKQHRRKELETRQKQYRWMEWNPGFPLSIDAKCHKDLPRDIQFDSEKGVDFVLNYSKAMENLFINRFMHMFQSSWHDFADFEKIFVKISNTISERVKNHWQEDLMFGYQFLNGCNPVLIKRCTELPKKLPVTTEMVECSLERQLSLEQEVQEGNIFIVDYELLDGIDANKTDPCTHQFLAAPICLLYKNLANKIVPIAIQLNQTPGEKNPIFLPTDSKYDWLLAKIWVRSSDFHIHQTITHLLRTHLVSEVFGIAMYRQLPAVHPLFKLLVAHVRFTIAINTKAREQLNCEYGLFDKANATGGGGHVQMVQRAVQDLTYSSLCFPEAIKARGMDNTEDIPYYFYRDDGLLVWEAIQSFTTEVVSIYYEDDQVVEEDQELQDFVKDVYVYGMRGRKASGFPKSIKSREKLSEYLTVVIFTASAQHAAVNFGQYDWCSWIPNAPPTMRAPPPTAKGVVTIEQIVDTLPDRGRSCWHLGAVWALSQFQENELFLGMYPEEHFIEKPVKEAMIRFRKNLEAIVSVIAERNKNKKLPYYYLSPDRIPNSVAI", "test": "(§1) Ability to inhibit Lipoxygenase in vitro was determined"}, "Rattus norvegicus [2]": {"organism": "Rattus norvegicus", "test": "Tested for metabolic activation counted as mean number of revertants in strains TA98, TA100, TA1535, and TA1538, three plates per treatment at 0.15 mg per plate, with activation provided by S-9 rat liver homogenates in Ames test", "type": "functional, organism-based"}, "Rattus norvegicus [3]": {"organism": "Rattus norvegicus", "test": "Tested for metabolic activation counted as mean number of revertants in strains TA98, TA100, TA1535, and TA1538, three plates per treatment at 0.05 mg per plate, without activation in the absence of S-9 rat liver homogenates in Ames test", "type": "functional, organism-based"}, "[4]": {"tested_on": "Cysteinyl leukotriene receptor (Cavia porcellus)", "test": "Inhibition of LTD4 induced bronchospasm in guinea pig was determined in at 50 mg/kg i.d."}, "Rattus norvegicus [5]": {"organism": "Rattus norvegicus", "test": "Tested for metabolic activation counted as mean number of revertants in strains TA98, TA100, TA1535, and TA1538, three plates per treatment at 0.015 mg per plate, without activation in the absence of S-9 rat liver homogenates in Ames test", "type": "functional, organism-based"}, "Rattus norvegicus [6]": {"organism": "Rattus norvegicus", "test": "Tested for metabolic activation counted as mean number of revertants in strains TA98, TA100, TA1535, and TA1538, three plates per treatment at 0.05 mg per plate, with activation provided by S-9 rat liver homogenates in Ames test", "type": "functional, organism-based"}, "Rattus norvegicus [7]": {"organism": "Rattus norvegicus", "test": "Tested for metabolic activation counted as mean number of revertants in strains TA98, TA100, TA1535, and TA1538, three plates per treatment at 0.005 mg per plate, with activation provided by S-9 rat liver homogenates in Ames test", "type": "functional, organism-based"}, "Rattus norvegicus [8]": {"organism": "Rattus norvegicus", "test": "Tested for metabolic activation counted as mean number of revertants in strains TA98, TA100, TA1535, and TA1538, three plates per treatment at 0.005 mg per plate, without activation in the absence of S-9 rat liver homogenates in Ames test", "type": "functional, organism-based"}, "Rattus norvegicus [9]": {"organism": "Rattus norvegicus", "test": "Tested for metabolic activation counted as mean number of revertants in strains TA98, TA100, TA1535, and TA1538, three plates per treatment at 0.5 mg per plate, with activation provided by S-9 rat liver homogenates in Ames test", "type": "functional, organism-based"}, "Rattus norvegicus [10]": {"organism": "Rattus norvegicus", "test": "Tested for metabolic activation counted as mean number of revertants in strains TA98, TA100, TA1535, and TA1538, three plates per treatment at 0.015 mg per plate, with activation provided by S-9 rat liver homogenates in Ames test", "type": "functional, organism-based"}, "Rattus norvegicus [11]": {"organism": "Rattus norvegicus", "test": "Tested for metabolic activation counted as mean number of revertants in strains TA98, TA100, TA1535, and TA1538, three plates per treatment at 0.15 mg per plate, without activation in the absence of S-9 rat liver homogenates in Ames test", "type": "functional, organism-based"}, "[12]": {"biological_target": "T2, Polyunsaturated fatty acid 5-lipoxygenase (Rattus norvegicus) (UniProt P12527)", "T2 sequence (whole entry)": "T1 sequence (P12527 whole entry)", "test": "Ability to inhibit Lipoxygenase in vitro was determined; NA is <50% inhibition at 100 uM", "procedure,_shortened": "(§2)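 Source is rat polymorphonuclear leukocyte (PMN) 5-lipoxygenase. IC50 values come from nonlinear regression analysis, significant at p < 0.05.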"}, "[13]": {"biological_target": "T1, Polyunsaturated fatty acid 5-lipoxygenase", "test": "Ability to inhibit the rat Lipoxygenase in vitro was determined", "procedure,_shortened": "as §2"}, "[14]": {"biological_target": "T1, Polyunsaturated fatty acid 5-lipoxygenase", "test": "as §1", "procedure,_shortened": "as §2", "remark": "listed apart in the source"}},
  "data": [
    {"compound": "COC(=O)CCC(=O)Nc1cccc(Oc2nc3ccccc3s2)c1", "values": [
      {"measurement": "inhibition in vivo at 50 mg/kg", "setting": "Cavia porcellus", "value": 7, "unit": "%"},
      {"measurement": "IC50", "setting": "[1]", "value": 27.1, "unit": "µM"}
    ]},
    {"compound": "COC(=O)CCC(=O)N(C)c1cccc(OCc2nc3ccccc3s2)c1", "values": [
      {"measurement": "inhibition in vivo at 50 mg/kg", "setting": "Cavia porcellus", "value": 19, "unit": "%"},
      {"measurement": "IC50", "setting": "[1]", "value": 21, "unit": "µM"}
    ]},
    {"compound": "COC(=O)CCC(=O)Nc1cccc(OCc2cc3ccccc3o2)c1", "values": [
      {"measurement": "inhibition in vivo at 50 mg/kg", "setting": "Cavia porcellus", "value": 12, "unit": "%"},
      {"measurement": "IC50", "setting": "[1]", "value": 17.9, "unit": "µM"}
    ]},
    {"compound": "COC(=O)CCC(=O)N(O)c1cccc(OCc2ccc3ccccc3n2)c1", "values": [
      {"measurement": "Mean no. of revertants", "setting": "Rattus norvegicus [2]", "value": 12},
      {"measurement": "Mean no. of revertants", "setting": "Rattus norvegicus [3]", "value": 13},
      {"measurement": "inhibition", "setting": "[4]", "value": 97, "unit": "%"},
      {"measurement": "Mean no. of revertants", "setting": "Rattus norvegicus [5]", "value": 9},
      {"measurement": "inhibition in vivo at 50 mg/kg", "setting": "Cavia porcellus", "value": 76, "unit": "%"},
      {"measurement": "Mean no. of revertants", "setting": "Rattus norvegicus [6]", "value": 16},
      {"measurement": "Mean no. of revertants", "setting": "Rattus norvegicus [7]", "value": 13},
      {"measurement": "Mean no. of revertants", "setting": "Rattus norvegicus [8]", "value": 15},
      {"measurement": "Mean no. of revertants", "setting": "Rattus norvegicus [9]", "value": 716},
      {"measurement": "Mean no. of revertants", "setting": "Rattus norvegicus [10]", "value": 10},
      {"measurement": "Mean no. of revertants", "setting": "Rattus norvegicus [11]", "value": 31}
    ]},
    {"compound": "O=C1CCC(=O)N1c1cccc(OCc2ccc3ccccc3n2)c1", "values": [
      {"measurement": "Mean no. of revertants", "setting": "Rattus norvegicus [2]", "value": 8},
      {"measurement": "Mean no. of revertants", "setting": "Rattus norvegicus [3]", "value": 12},
      {"measurement": "Mean no. of revertants", "setting": "Rattus norvegicus [5]", "value": 9},
      {"measurement": "inhibition in vivo at 50 mg/kg", "setting": "Cavia porcellus", "value": 26, "unit": "%"},
      {"measurement": "Mean no. of revertants", "setting": "Rattus norvegicus [6]", "value": 7},
      {"measurement": "Mean no. of revertants", "setting": "Rattus norvegicus [7]", "value": 5},
      {"measurement": "inhibition", "setting": "[12]", "value": "< 50", "unit": "%"},
      {"measurement": "Mean no. of revertants", "setting": "Rattus norvegicus [8]", "value": 6},
      {"measurement": "Mean no. of revertants", "setting": "Rattus norvegicus [9]", "value": 45},
      {"measurement": "Mean no. of revertants", "setting": "Rattus norvegicus [10]", "value": 7},
      {"measurement": "Mean no. of revertants", "setting": "Rattus norvegicus [11]", "value": 43}
    ]},
    {"compound": "COC(=O)CCC(=O)Nc1cccc(OCc2nc3ccccc3s2)c1", "values": [
      {"measurement": "inhibition in vivo at 50 mg/kg", "setting": "Cavia porcellus", "value": 63, "unit": "%"},
      {"measurement": "IC50", "setting": "[13]", "value": 15.7, "unit": "µM"}
    ]},
    {"compound": "COC(=O)C1CC(=O)N(c2cccc(OCc3nc4ccccc4n3C)c2)C1", "note": "(stereo not given)", "values": [
      {"measurement": "inhibition", "setting": "[12]", "value": "< 50", "unit": "%"}
    ]},
    {"compound": "COC(=O)CCC(=O)N(O)c1cccc(OCc2nc3ccccc3s2)c1", "values": [
      {"measurement": "inhibition", "setting": "[4]", "value": 79, "unit": "%"},
      {"measurement": "inhibition in vivo at 50 mg/kg", "setting": "Cavia porcellus", "value": 6, "unit": "%"},
      {"measurement": "IC50", "setting": "[1]", "value": 0.36, "unit": "µM"}
    ]},
    {"compound": "COC(=O)C1CC(=O)N(c2cccc(OCc3nc4ccccc4s3)c2)C1", "note": "(stereo not given)", "values": [
      {"measurement": "IC50", "setting": "[1]", "value": 14, "unit": "µM"}
    ]},
    {"compound": "COC(=O)CC(=O)Nc1cccc(OCc2nc3ccccc3n2C)c1", "values": [
      {"measurement": "inhibition in vivo at 50 mg/kg", "setting": "Cavia porcellus", "value": 5, "unit": "%"},
      {"measurement": "inhibition", "setting": "[12]", "value": "< 50", "unit": "%"}
    ]},
    {"compound": "COC(=O)CCC(=O)Nc1cccc(OCc2nc3ccccc3o2)c1", "values": [
      {"measurement": "IC50", "setting": "[14]", "value": 69.7, "unit": "µM"},
      {"measurement": "inhibition in vivo at 50 mg/kg", "setting": "Cavia porcellus", "value": -65, "unit": "%"}
    ]},
    {"compound": "COC(=O)C1CC(=O)N(c2cccc(OCc3nc4ccccc4o3)c2)C1", "note": "(stereo not given)", "values": [
      {"measurement": "IC50", "setting": "[1]", "value": 30, "unit": "µM"}
    ]}
  ]
}
